Laboratory results published in ChEMBL document CHEMBL1132644, “Substituted isoquinolines and quinazolines as potential antiinflammatory agents. Synthesis and biological evaluation of inhibitors of tumor necrosis factor alpha” (J Med Chem, 1999).

Legend:
Jurkat = assay: Cell toxicity against jurkat cells determined using MTT assay; type: functional, cell-based; conditions: Homo sapiens
In short: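 Jurkat cells, MTT (3-[4,5-dimethylthiazol-2-yl]-2,5-diphenyltetrazolium bromide) read-out. The value is the µM concentration that inhibited growth by 50% of control.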

Tumor necrosis factor = Tumor necrosis factor (Homo sapiens, UniProt P01375); assay: The compound was tested in vitro for inhibitory activity against Tumor necrosis factor alpha from human PMBC cell line by ELISA test.; type: functional, cell-based
Chain of Tumor necrosis factor (P01375 whole entry): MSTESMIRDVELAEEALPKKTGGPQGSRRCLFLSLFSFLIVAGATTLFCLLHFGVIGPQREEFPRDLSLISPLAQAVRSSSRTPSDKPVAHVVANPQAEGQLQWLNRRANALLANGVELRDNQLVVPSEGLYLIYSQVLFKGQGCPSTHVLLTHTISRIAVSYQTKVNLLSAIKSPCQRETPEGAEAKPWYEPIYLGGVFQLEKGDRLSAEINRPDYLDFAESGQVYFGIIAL
In short: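 PBMC isolated from heparinized normal human blood by Ficoll-Histopaque, cultured in RPMI 1640 with 20% autologous plasma and L-glutamine. Compounds were added at 2× in an equal volume, 60 min preincubation, then LPS stimulation. Supernatant was taken 18 h later. TNFα sandwich ELISA (2 µg/mL mouse anti-human capture, BSA block, 2 h at 37 °C), standard curve. IC50 is the µM concentration giving 50% inhibition versus control; a subset was run in ≥3 separate experiments.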

Q: With CCOC(=O)CCCn1cnc2cc(OC)c(OC)c(N)c2c1=O [listing 1 of 2 here] as the molecule, how does the IC50 (Jurkat) read?
A: The IC50 was > 100 µM.

Q: And the IC50 (Tumor necrosis factor)?
A: The IC50 was 20 µM.

Q: How did the IC50 (Tumor necrosis factor) turn out when COc1cc2ccnc(Nc3cccc(Br)c3)c2cc1OC was run?
A: Its IC50 is 37 µM.

Q: With CCOC(=O)CCCn1cnc2cccc(Cl)c2c1=O as the molecule, how does the IC50 (Tumor necrosis factor) read?
A: Its IC50 is > 25 µM.

Q: Which results are given for CCOC(=O)CCCn1cnc2cc(OC)c(OC)cc2c1=O?
A: IC50 (Jurkat): 3 µM; IC50 (Tumor necrosis factor): 3 µM

Q: How did the IC50 (Tumor necrosis factor) turn out when CCOC(=O)CCCn1cnc2ccc(Cl)cc2c1=O was run?
A: The IC50 was > 25 µM.

Q: What does the source list for CCCn1c(=O)n(CCCC(=O)OCC)c(=O)c2nccnc21?
A: IC50 (Jurkat): > 25 µM; IC50 (Tumor necrosis factor): 3 µM

Q: How did the IC50 (Tumor necrosis factor) turn out when CCOC(=O)CCCOc1nc(Nc2ccccc2)nc2cc(OC)c(OC)cc12 was run?
A: Its IC50 is > 25 µM.

Q: With CCOC(=O)CCCn1cnc2ccc([N+](=O)[O-])cc2c1=O as the molecule, how does the IC50 (Tumor necrosis factor) read?
A: The IC50 was > 25 µM.

Q: With CCOC(=O)CCCn1ccc2cc(OC)c(OC)cc2c1=O as the molecule, how does the IC50 (Jurkat) read?
A: Its IC50 is > 50 µM.

Q: And the IC50 (Tumor necrosis factor)?
A: The IC50 was 5 µM.

Q: For CCOC(=O)CCCn1cnc2cc(OC)c(OC)c(NC(C)=O)c2c1=O, which IC50 (Tumor necrosis factor) is on record?
A: The IC50 was > 100 µM.

Q: CCOC(=O)CCCn1cc(C(C)=O)c2cc(OC)c(OC)cc2c1=O was tested. Which IC50 (Jurkat) did it give?
A: The IC50 was 47 µM.

Q: What about the IC50 (Tumor necrosis factor) of the same molecule?
A: The IC50 was 15 µM.

Q: Which IC50 (Jurkat) does the source give for CCOC(=O)CCCn1cnc2cc(OC)c(OC)c([N+](=O)[O-])c2c1=O here?
A: The IC50 was > 25 µM.

Q: And the IC50 (Tumor necrosis factor)?
A: Its IC50 is 11 µM.

Q: Which IC50 (Tumor necrosis factor) does the source give for CCOC(=O)CCCn1cc([N+](=O)[O-])c2cc(OC)c(OC)cc2c1=O here?
A: The IC50 was 35 µM.

Q: What does the source list for CCOC(=O)CCCn1cnc2ccc(N)cc2c1=O?
A: IC50 (Jurkat): > 50 µM; IC50 (Tumor necrosis factor): 4 µM

Q: Which IC50 (Tumor necrosis factor) does the source give for CCOC(=O)CCCn1c(Nc2ccc(N=[N+]=[N-])cc2)nc2cc(OC)c(OC)cc2c1=O here?
A: The IC50 was > 50 µM.

Q: CCOC(=O)CCCCn1ccc2cc(OC)c(OC)cc2c1=O was tested. Which IC50 (Jurkat) did it give?
A: Its IC50 is 22 µM.

Q: And the IC50 (Tumor necrosis factor)?
A: Its IC50 is 21 µM.

Q: For CCOC(=O)CCCCn1cnc2cc(OC)c(OC)cc2c1=O, which IC50 (Jurkat) is on record?
A: Its IC50 is 8 µM.

Q: What about the IC50 (Tumor necrosis factor) of the same molecule?
A: The IC50 was 6 µM.

Q: CCOC(=O)CCCN1CNc2cc(N)ccc2C1=O was tested. Which IC50 (Jurkat) did it give?
A: The IC50 was > 50 µM.

Q: And the IC50 (Tumor necrosis factor)?
A: Its IC50 is 5 µM.

Q: Which IC50 (Jurkat) does the source give for CCOC(=O)CCn1cnc2cc(OC)c(OC)cc2c1=O here?
A: The IC50 was > 25 µM.

Q: What about the IC50 (Tumor necrosis factor) of the same molecule?
A: The IC50 was 9 µM.

Q: Which IC50 (Tumor necrosis factor) does the source give for CCOC(=O)CCCn1c(Cl)nc2cc(OC)c(OC)cc2c1=O here?
A: The IC50 was 48 µM.

Q: Which IC50 (Jurkat) does the source give for CCOC(=O)CCCn1cc(Br)c2cc(O)c(O)cc2c1=O here?
A: The IC50 was 11 µM.

Q: What about the IC50 (Tumor necrosis factor) of the same molecule?
A: Its IC50 is 1 µM.

Q: With COc1cc2ccn(CCCC(=O)OCCN3CCOCC3)c(=O)c2cc1OC as the molecule, how does the IC50 (Jurkat) read?
A: The IC50 was > 100 µM.

Q: And the IC50 (Tumor necrosis factor)?
A: Its IC50 is 10 µM.

Q: With CCOC(=O)CCCn1cnc2ccc(Br)cc2c1=O as the molecule, how does the IC50 (Tumor necrosis factor) read?
A: The IC50 was > 25 µM.

Q: With CCOC(=O)CCCn1cnc2ccc(F)cc2c1=O as the molecule, how does the IC50 (Tumor necrosis factor) read?
A: Its IC50 is > 25 µM.

Q: Which results are given for CCOC(=O)CCCn1cnc2cc(OC)c(OC)c(Cl)c2c1=O?
A: IC50 (Jurkat): 89 µM; IC50 (Tumor necrosis factor): 22 µM

Q: COc1cc2ccnc(Nc3ccc(Br)cc3)c2cc1OC was tested. Which IC50 (Tumor necrosis factor) did it give?
A: Its IC50 is 38 µM.

Q: Which IC50 (Tumor necrosis factor) does the source give for CCOC(=O)CCCn1cnc2cc(OC)c(OC)c(N=[N+]=[N-])c2c1=O here?
A: Its IC50 is > 25 µM.

Q: Which IC50 (Tumor necrosis factor) does the source give for CCOC(=O)CCCn1cc(Br)c2cc(OC)c(OC)cc2c1=O here?
A: The IC50 was 51 µM.

Q: How did the IC50 (Tumor necrosis factor) turn out when CCOC(=O)CCCn1cnc2cc(OC)c(OC)c(N)c2c1=O [listing 2 of 2 here] was run?
A: The IC50 was 15 µM.

Q: With CCOC(=O)CCCn1ccc2cc(O)c(O)cc2c1=O as the molecule, how does the IC50 (Jurkat) read?
A: Its IC50 is 47 µM.

Q: And the IC50 (Tumor necrosis factor)?
A: Its IC50 is 2 µM.

Q: Which IC50 (Tumor necrosis factor) does the source give for CCOC(=O)CCCn1cc(F)c2c(F)c(OC)c(OC)cc2c1=O here?
A: Its IC50 is > 100 µM.

Q: How did the IC50 (Tumor necrosis factor) turn out when CCOC(=O)CCCn1c(Nc2ccc(Br)cc2)nc2cc(OC)c(OC)cc2c1=O was run?
A: Its IC50 is > 50 µM.

Q: What does the source list for CCOC(=O)CCCn1c(N=[N+]=[N-])nc2cc(OC)c(OC)cc2c1=O?
A: IC50 (Jurkat): > 25 µM; IC50 (Tumor necrosis factor): 14 µM

Q: Which IC50 (Tumor necrosis factor) does the source give for CNC(=O)CCCn1cc(Br)c2cc(OC)c(OC)cc2c1=O here?
A: The IC50 was > 100 µM.

Q: With CCOC(=O)CCCn1cc(F)c2cc(OC)c(OC)cc2c1=O as the molecule, how does the IC50 (Tumor necrosis factor) read?
A: The IC50 was 20 µM.

Q: What does the source list for CCOC(=O)CCCn1cc(C#N)c2cc(OC)c(OC)cc2c1=O?
A: IC50 (Jurkat): 10 µM; IC50 (Tumor necrosis factor): 5 µM

Q: With CCOC(=O)CCCn1cnc2cc(F)ccc2c1=O as the molecule, how does the IC50 (Tumor necrosis factor) read?
A: Its IC50 is > 25 µM.

Q: Which IC50 (Tumor necrosis factor) does the source give for CCOC(=O)CCCOc1nc(Cl)nc2cc(OC)c(OC)cc12 here?
A: Its IC50 is 68 µM.

Q: What does the source list for CCOC(=O)CCCn1cc(CN)c2cc(OC)c(OC)cc2c1=O?
A: IC50 (Jurkat): 7 µM; IC50 (Tumor necrosis factor): 13 µM

Q: With CCOC(=O)CCCn1cc(N)c2cc(OC)c(OC)cc2c1=O as the molecule, how does the IC50 (Tumor necrosis factor) read?
A: Its IC50 is 37 µM.

Q: With COc1cc2ccnc(Nc3ccc(Cl)cc3)c2cc1OC as the molecule, how does the IC50 (Tumor necrosis factor) read?
A: The IC50 was 35 µM.

Q: How did the IC50 (Tumor necrosis factor) turn out when CCOC(=O)CCCOc1nc(Nc2ccc(Br)cc2)nc2cc(OC)c(OC)cc12 was run?
A: Its IC50 is > 25 µM.

Q: With CCOC(=O)CCCn1ccc2ccccc2c1=O as the molecule, how does the IC50 (Jurkat) read?
A: The IC50 was > 50 µM.

Q: What about the IC50 (Tumor necrosis factor) of the same molecule?
A: Its IC50 is 5 µM.

Q: How did the IC50 (Tumor necrosis factor) turn out when CCOC(=O)CCCn1c(Nc2ccccc2)nc2cc(OC)c(OC)cc2c1=O was run?
A: Its IC50 is > 25 µM.

Q: Which IC50 (Tumor necrosis factor) does the source give for CCOC(=O)CCCOc1nc(N(C)C)nc2cc(OC)c(OC)cc12 here?
A: Its IC50 is > 25 µM.

Q: Which IC50 (Tumor necrosis factor) does the source give for CCOC(=O)CCCn1cnc2cc(Cl)ccc2c1=O here?
A: The IC50 was > 25 µM.

Q: For CCOC(=O)CCCn1cnc2cc(O)c(O)cc2c1=O, which IC50 (Tumor necrosis factor) is on record?
A: Its IC50 is 48 µM.

Q: Which IC50 (Tumor necrosis factor) does the source give for CNC(=O)CCCn1ccc2cc(OC)c(OC)cc2c1=O here?
A: The IC50 was > 100 µM.

Q: For CCOC(=O)CCCn1cnc2cc([N+](=O)[O-])ccc2c1=O, which IC50 (Tumor necrosis factor) is on record?
A: The IC50 was > 25 µM.

Q: How did the IC50 (Jurkat) turn out when CCOC(=O)CCCN1CNc2ccc(N)cc2C1=O was run?
A: Its IC50 is > 100 µM.

Q: And the IC50 (Tumor necrosis factor)?
A: The IC50 was 10 µM.

Q: For CCOC(=O)CCCn1cnc2cc(F)c(F)cc2c1=O, which IC50 (Tumor necrosis factor) is on record?
A: Its IC50 is > 25 µM.

Q: For CCOC(=O)CCCn1ccc2cc(OC(C)=O)c(OC(C)=O)cc2c1=O, which IC50 (Jurkat) is on record?
A: Its IC50 is 40 µM.

Q: For CCOC(=O)CCCn1cnc2ccccc2c1=O, which IC50 (Tumor necrosis factor) is on record?
A: Its IC50 is > 25 µM.

Q: How did the IC50 (Tumor necrosis factor) turn out when COc1cc2ccnc(Nc3cccc(Cl)c3)c2cc1OC was run?
A: The IC50 was 33 µM.

Q: COc1cc2ccnc(Nc3ccccc3)c2cc1OC was tested. Which IC50 (Tumor necrosis factor) did it give?
A: The IC50 was > 100 µM.

Q: How did the IC50 (Tumor necrosis factor) turn out when CCOC(=O)CCCn1c(N)nc2cc(OC)c(OC)cc2c1=O was run?
A: The IC50 was > 25 µM.

Q: Which IC50 (Tumor necrosis factor) does the source give for CCOC(=O)CCn1ccc2cc(OC)c(OC)cc2c1=O here?
A: The IC50 was 50 µM.

Q: Which results are given for CCOC(=O)CCCn1cnc2cc(N)ccc2c1=O?
A: IC50 (Jurkat): 13 µM; IC50 (Tumor necrosis factor): 9 µM

Q: Which IC50 (Tumor necrosis factor) does the source give for COc1cc2ccn(CCCC(=O)O)c(=O)c2cc1OC here?
A: The IC50 was > 100 µM.

Q: What does the source list for CCOC(=O)CCCn1ccc2cc(OC(=O)OCC)c(OC(=O)OCC)cc2c1=O?
A: IC50 (Jurkat): 40 µM; IC50 (Tumor necrosis factor): 11 µM

Q: Which IC50 (Tumor necrosis factor) does the source give for COc1cc2ccnc(NCCO)c2cc1OC here?
A: The IC50 was 55 µM.
